From ChEMBL document CHEMBL1158537, “Antibacterial activities of aminoglycoside antibiotics-derived cationic amphiphiles. Polyol-modified neomycin B-, kanamycin A-, amikacin-, and neamine-based amphiphiles with potent broad spectrum antibacterial activity” (2010)
Converted amounts (≈) assume the structure as drawn.

Columns and labels:
Escherichia coli [1] = test: Antibacterial activity against Escherichia coli ATCC 25922 after 24 hrs by macrobroth dilution method; type: functional
Summary of the method: (§1)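 Reference strains from the American Type Culture Collection were tested by broth macrodilution following CLSI methodology. The read-out was the minimum inhibitory concentration, reported in μg/mL. The same method was used for the Gram-positive and Gram-negative organisms.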

Klebsiella pneumoniae = test: Antibacterial activity against Klebsiella pneumoniae ATCC 13883 after 24 hrs by macrobroth dilution method; details: ATCC 13883, 24 h
Staphylococcus aureus [2] = test: Antibacterial activity against Staphylococcus aureus ATCC 29213 after 24 hrs by macrobroth dilution method; type: functional; summary of the method: as §1
[3] = system: Stenotrophomonas maltophilia; test: Antibacterial activity against Stenotrophomonas maltophilia CAN-ICU 62585 after 24 hrs by macrobroth dilution method; type: functional
Summary of the method: (§2)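 Broth macrodilution was run following CLSI methodology against ATCC reference strains and clinical isolates from the Canadian Intensive Care Unit (CAN-ICU) study, with Gram-positive and Gram-negative organisms tested. The value is the minimum inhibitory concentration, reported in μg/mL.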

Pseudomonas aeruginosa [4] = test: Antibacterial activity against Pseudomonas aeruginosa ATCC 27853 after 24 hrs by macrobroth dilution method; type: functional; summary of the method: as §2
Escherichia coli [5] = test: Antibacterial activity against Escherichia coli CAN-ICU 63074 after 24 hrs by macrobroth dilution method; type: functional; summary of the method: as §2
[6] = system: Staphylococcus epidermidis; test: Antibacterial activity against Staphylococcus epidermidis […] after 24 hrs by macrobroth dilution method; type: functional; summary of the method: as §2
Acinetobacter baumannii = test: Antibacterial activity against Acinetobacter baumannii CAN-ICU 63169 after 24 hrs by macrobroth dilution method; type: functional; summary of the method: as §2
Escherichia coli [7] = test: Antibacterial activity against gentamicin-resistant Escherichia coli ATCC 6174 after 24 hrs by macrobroth dilution method; type: functional; summary of the method: as §1
Pseudomonas aeruginosa [8] = test: Antibacterial activity against Pseudomonas aeruginosa CAN-ICU 62308 after 24 hrs by macrobroth dilution method; type: functional; summary of the method: as §2
Streptococcus pneumoniae = test: Antibacterial activity against Streptococcus pneumoniae ATCC 49619 after 24 hrs by macrobroth dilution method; type: functional; summary of the method: as §2
Staphylococcus aureus [9] = test: Antibacterial activity against methicillin-resistant Staphylococcus aureus ATCC 33592 after 24 hrs by macrobroth dilution method; type: functional; summary of the method: as §1
[10] = system: Staphylococcus epidermidis; test: Antibacterial activity against methicillin-resistant Staphylococcus epidermidis ATCC 14990 after 24 hrs by macrobroth dilution method; type: functional

Row | Compound | MIC (Escherichia coli [1]; ATCC 25922, 24 h) [µg/mL] | MIC (Klebsiella pneumoniae) [µg/mL] | MIC (Staphylococcus aureus [2]; ATCC 29213, 24 h) [µg/mL] | MIC ([3]; CAN-ICU 62585, 24 h) [µg/mL] | MIC (Pseudomonas aeruginosa [4]; ATCC 27853, 24 h) [µg/mL] | MIC (Escherichia coli [5]; CAN-ICU 63074, 24 h) [µg/mL] | MIC [6] [µg/mL] | MIC (Acinetobacter baumannii; CAN-ICU 63169, 24 h) [µg/mL] | MIC (Escherichia coli [7]; ATCC 6174, 24 h) [µg/mL] | MIC (Pseudomonas aeruginosa [8]; CAN-ICU 62308, 24 h) [µg/mL] | MIC (Streptococcus pneumoniae; ATCC 49619, 24 h) [µg/mL] | MIC (Staphylococcus aureus [9]; ATCC 33592, 24 h) [µg/mL] | MIC ([10]; ATCC 14990, 24 h) [µg/mL] | further results
1 | NC[C@H]1OC(O[C@H]2[C@H](OCc3ccccc3)[C@@H](O[C@H]3O[C@H](COCc4ccccc4)[C@@H](OCc4ccccc4)[C@H](N)[C@H]3OCc3ccccc3)[C@H](N)C[C@@H]2N)[C@H](OCc2ccccc2)[C@@H](OCc2ccccc2)[C@@H]1OCc1ccccc1.O=C(O)C(F)(F)F (some centres not stated) | 32 | > 64 | 8 | > 64 | > 64 | 16 | 4 | > 64 | 32 | > 64 | 32 | 8 | 8 | –
2 | NC[C@@H]1O[C@H](O[C@H]2[C@@H](OCc3ccccc3)[C@H](O[C@@H]3[C@@H](OCc4ccccc4)[C@H](N)C[C@H](N)[C@H]3O[C@H]3O[C@H](CN)[C@@H](OCc4ccccc4)[C@H](OCc4ccccc4)[C@H]3N)O[C@@H]2COCc2ccccc2)[C@H](N)[C@@H](OCc2ccccc2)[C@@H]1OCc1ccccc1.O=C(O)C(F)(F)F | 8 | 8 | 4 | 8 | 32 | 4 | 2 | 16 | 16 | 64 | 16 | 4 | 2 | –
3 | NC[C@H]1O[C@H](O[C@H]2[C@H](OC(=O)Nc3ccccc3)[C@@H](O[C@H]3O[C@H](COC(=O)Nc4ccccc4)[C@@H](OC(=O)Nc4ccccc4)[C@H](N)[C@H]3OC(=O)Nc3ccccc3)[C@H](N)C[C@@H]2N)[C@H](OC(=O)Nc2ccccc2)[C@@H](OC(=O)Nc2ccccc2)[C@@H]1OC(=O)Nc1ccccc1.O=C(O)C(F)(F)F | > 256 | > 256 | 32 | > 256 | > 256 | > 256 | 4 | > 256 | > 256 | > 256 | 64 | 32 | 8 | –
4 | CN(C)c1ccc(NC(=O)OC[C@H]2O[C@H](O[C@@H]3[C@@H](OC(=O)Nc4ccc(N(C)C)cc4)[C@H](O[C@H]4O[C@H](CN)[C@@H](OC(=O)Nc5ccc(N(C)C)cc5)[C@H](OC(=O)Nc5ccc(N(C)C)cc5)[C@H]4OC(=O)Nc4ccc(N(C)C)cc4)[C@@H](N)C[C@H]3N)[C@H](OC(=O)Nc3ccc(N(C)C)cc3)[C@@H](N)[C@@H]2OC(=O)Nc2ccc(N(C)C)cc2)cc1.O=C(O)C(F)(F)F | 256 | > 256 | 16 | > 256 | > 256 | 256 | 16 | > 256 | 256 | 256 | > 256 | 32 | 32 | –
5 | NCC[C@H](OC(=O)Nc1ccccc1)C(=O)N[C@@H]1C[C@H](N)[C@@H](C[C@H]2O[C@H](CN)[C@@H](OC(=O)Nc3ccccc3)[C@H](OC(=O)Nc3ccccc3)[C@H]2OC(=O)Nc2ccccc2)[C@H](OC(=O)Nc2ccccc2)[C@H]1O[C@H]1O[C@H](COC(=O)Nc2ccccc2)[C@@H](OC(=O)Nc2ccccc2)[C@H](N)[C@H]1OC(=O)Cc1ccccc1.O=C(O)C(F)(F)F | 256 | 256 | 8 | 128 | > 256 | 256 | 2 | 256 | 256 | 256 | 32 | 16 | 2 | –
6 | NCC[C@H](O)C(=O)N[C@@H]1C[C@H](N)[C@@H](O[C@H]2O[C@H](CN)[C@@H](O)[C@H](O)[C@H]2O)[C@H](O)[C@H]1O[C@H]1O[C@H](CO)[C@@H](O)[C@H](N)[C@H]1O [AMIKACIN] | 4 (≈ 6.83 µM) | 0.5 (≈ 0.854 µM) | 4 (≈ 6.83 µM) | > 512 | 4 (≈ 6.83 µM) | 32 (≈ 54.6 µM) | 1 (≈ 1.71 µM) | 128 (≈ 219 µM) | 2 (≈ 3.42 µM) | 128 (≈ 219 µM) | 8 (≈ 13.7 µM) | 8 (≈ 13.7 µM) | 2 (≈ 3.42 µM) | –
7 | COC[C@H]1O[C@@H](O[C@@H]2[C@@H](OC)[C@H](N)C[C@H](N)[C@H]2O[C@H]2O[C@H](CN)[C@@H](OC)[C@H](OC)[C@H]2N)[C@H](OC)[C@@H]1O[C@H]1O[C@@H](CN)[C@@H](OC)[C@H](OC)[C@H]1N.O=C(O)C(F)(F)F | > 256 | > 256 | > 256 | > 256 | > 256 | > 256 | 256 | > 256 | > 256 | > 256 | > 256 | > 256 | > 256 | –
8 | COC[C@H]1O[C@H](O[C@@H]2[C@@H](OC)[C@H](OC3O[C@H](CN)[C@@H](OC)[C@H](OC)[C@H]3OC)[C@@H](N)C[C@H]2N)[C@H](OC)[C@@H](N)[C@@H]1OC.O=C(O)C(F)(F)F (some centres not stated) | > 256 | > 256 | > 256 | > 256 | > 256 | > 256 | 256 | > 256 | > 256 | > 256 | > 256 | > 256 | > 256 | –
9 | GENTAMICIN | – | – | – | – | – | – | 0.25 | – | – | – | – | – | – | MIC (Escherichia coli [1]): 1 µg/mL; MIC (Staphylococcus aureus [2]): 1 µg/mL; MIC [3]: > 512 µg/mL; MIC (Pseudomonas aeruginosa [4]): 8 µg/mL; MIC (Escherichia coli [5]): 8 µg/mL; MIC (Acinetobacter baumannii): 128 µg/mL; MIC (Escherichia coli [7]): 128 µg/mL; MIC (Pseudomonas aeruginosa [8]): 128 µg/mL; MIC (Streptococcus pneumoniae): 4 µg/mL; MIC (Staphylococcus aureus [9]): 2 µg/mL; MIC [10]: 32 µg/mL
10 | NC[C@@H]1O[C@H](O[C@H]2[C@@H](OCc3ccc(Cl)cc3)[C@H](O[C@@H]3[C@@H](OCc4ccc(Cl)cc4)[C@H](N)C[C@H](N)[C@H]3O[C@H]3O[C@H](CN)[C@@H](OCc4ccc(Cl)cc4)[C@H](OCc4ccc(Cl)cc4)[C@H]3N)O[C@@H]2COCc2ccc(Cl)cc2)[C@H](N)[C@@H](OCc2ccc(Cl)cc2)[C@@H]1OCc1ccc(Cl)cc1.O=C(O)C(F)(F)F | 128 | 128 | 64 | > 128 | > 128 | 64 | 32 | > 128 | > 128 | > 128 | 128 | 64 | 64 | –
11 | NC[C@@H]1O[C@H](O[C@H]2[C@@H](O)[C@H](O[C@@H]3[C@@H](O)[C@H](N)C[C@H](N)[C@H]3O[C@H]3O[C@H](CN)[C@@H](O)[C@H](O)[C@H]3N)O[C@@H]2CO)[C@H](N)[C@@H](O)[C@@H]1O [FRAMYCETIN] | 4 (≈ 6.51 µM) | 1 (≈ 1.63 µM) | 1 (≈ 1.63 µM) | > 512 | 512 (≈ 833 µM) | – | 0.25 (≈ 0.407 µM) | 64 (≈ 104 µM) | 8 (≈ 13 µM) | 512 (≈ 833 µM) | 32 (≈ 52.1 µM) | 256 (≈ 416 µM) | 0.5 (≈ 0.813 µM) | –
12 | NC[C@H]1OC(O[C@H]2[C@H](OCc3ccc(Cl)cc3)[C@@H](O[C@H]3O[C@H](COCc4ccc(Cl)cc4)[C@@H](OCc4ccc(Cl)cc4)[C@H](N)[C@H]3OCc3ccc(Cl)cc3)[C@H](N)C[C@@H]2N)[C@H](OCc2ccc(Cl)cc2)[C@@H](OCc2ccc(Cl)cc2)[C@@H]1OCc1ccc(Cl)cc1.O=C(O)C(F)(F)F (some centres not stated) | 128 | > 128 | 32 | > 128 | > 128 | 64 | 32 | > 128 | 128 | > 128 | 64 | 32 | 16 | –
13 | CC(C)(C)c1ccc(COC[C@H]2O[C@@H](O[C@@H]3[C@@H](OCc4ccc(C(C)(C)C)cc4)[C@H](N)C[C@H](N)[C@H]3O[C@H]3O[C@H](CN)[C@@H](OCc4ccc(C(C)(C)C)cc4)[C@H](OCc4ccc(C(C)(C)C)cc4)[C@H]3N)[C@H](OCc3ccc(C(C)(C)C)cc3)[C@@H]2O[C@H]2O[C@@H](CN)[C@@H](OCc3ccc(C(C)(C)C)cc3)[C@H](OCc3ccc(C(C)(C)C)cc3)[C@H]2N)cc1.O=C(O)C(F)(F)F | 128 | > 128 | 128 | > 128 | 256 | 128 | 64 | > 128 | 128 | 128 | 256 | 128 | 64 | –
